ABCB6 inh MLPCN: human ABCB6 transporter inhibition. AID 602162. K562-ABCB6 porphyrin accumulation, flow cytometry, 1 h; active compounds read low. hit rate 0.19% among 360,000. fluorescence ratio to DMSO, % at 10 µM. Q9NP58;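 active means fluorescence ratio to DMSO below 75%, the collection mean minus 3 SD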;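 further: signal is porphyrin accumulated inside mitochondria; 100% equals median channel fluorescence of DMSO control wells; lower ratio means ABCB6 inhibition with less porphyrin fluorescence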
TNAP act hiacc: increases human TNAP activity under high phosphate acceptor concentration | 200,000 tested, under 10 active | AID 1136 | purified TNAP, CDP-star luminescence, 1 M DEA, 30 min; active compounds read high; 0 = EDTA background, 1 = DMSO-only activity | P05186 | activation factor at 20 µM;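 active means activation factor at least 2 at 20 µM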
Target sequence (P05186 whole entry, looked up): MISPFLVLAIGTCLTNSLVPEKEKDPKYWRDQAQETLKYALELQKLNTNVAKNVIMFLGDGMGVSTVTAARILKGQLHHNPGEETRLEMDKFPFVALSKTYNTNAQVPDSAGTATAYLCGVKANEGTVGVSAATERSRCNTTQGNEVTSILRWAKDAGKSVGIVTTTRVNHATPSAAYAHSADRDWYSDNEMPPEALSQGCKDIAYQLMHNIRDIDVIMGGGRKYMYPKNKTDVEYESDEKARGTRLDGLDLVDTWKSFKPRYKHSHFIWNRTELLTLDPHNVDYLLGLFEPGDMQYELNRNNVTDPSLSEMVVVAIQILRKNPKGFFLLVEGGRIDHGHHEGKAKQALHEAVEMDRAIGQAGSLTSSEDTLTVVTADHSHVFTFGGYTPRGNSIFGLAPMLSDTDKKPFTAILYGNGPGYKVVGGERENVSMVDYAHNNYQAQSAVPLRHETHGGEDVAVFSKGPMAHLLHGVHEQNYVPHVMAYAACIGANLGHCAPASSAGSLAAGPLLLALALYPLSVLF
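Test system – human TNAP · Doses – 20 µM single point · Incubation – 30 min, room temperature · Signal – luminescent substrate turnover signal · Read-out basis – activation factor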
TNAP inh no acc: blocks human TNAP activity with no phosphate acceptor present; P05186; purified TNAP, CDP-star luminescence, 30 min; inhibition, % at 20 µM; hit rate 0.26% among 200,000; AID 1012;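 active means tissue-nonspecific alkaline phosphatase inhibition above about 50% at 20 µM in the single-dose screen, limit read from the data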;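 further: 0% = DMSO negative control and 100% = EDTA positive control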
TNAP inh hiacc: inhibitors of human TNAP at high phosphate acceptor concentration; purified TNAP, CDP-star luminescence, 1 M DEA; inhibition, % at 20 µM; hit rate 0.03% among 200,000; AID 1135;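 active means over 50% inhibition of tissue-nonspecific alkaline phosphatase at 20 µM in the single-dose screen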;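 further: plate controls were DMSO wells for no effect and EDTA-quenched wells as full inhibition for full effect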
CHT PAM: human CHT allosteric activation. hit rate 0.49% among 310,000. Q9GZV3. B-score at 10 µM. CHT-expressing cells, membrane potential dye, choline EC20; active compounds read high; LV-AA mutant CHT in HEK293 cells. AID 488977;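 active means initial fluorescence not abnormally high and integrated response B-score, plate-corrected, over 3 SD above library mean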
CHT block: human CHT choline transport inhibition; Q9GZV3; CHT-expressing cells, membrane potential dye, choline response; active compounds read low; B-score at 10 µM; hit rate 0.86% among 310,000; AID 488975;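 active means B-score over 3 SD under the library average, and starting fluorescence ratio not unusually high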;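 further: choline stimulus applied at its EC90 after an EC20 pre-addition; B-score computed on integrated fluorescence ratio after choline addition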
CHT inh conf: human CHT inhibition, confirmatory screen; shares compounds with CHT block; CHT-expressing cells, choline membrane potential dye; LV-to-AA substituted CHT, HEK293 cells; CHT activity remaining % of control (active compounds read low), % at 10 µM; hit rate 70% among 2,400; AID 493221;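 active means choline transporter activity left, mean of duplicates at 10 µM, below buffer-only control mean minus 3 SD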;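 further: depolarization triggered by choline at its EC90 following an EC20 pre-addition; 0% = hemicholinium-3 full block and 100% = buffer-only control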
HEK293 MPD ctr: CHT inhibitor counter-screen hit in parental HEK293 cells. shares compounds with CHT block. membrane potential dye, choline response; active = decrease or increase beyond buffer ±3SD. membrane potential ratio readout (active if shifted either direction beyond buffer ±3SD; no single direction) at 10 µM. hit rate 4% among 2,400. AID 493222;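 further: parental cells lack the transporter so any hit is non-specific; ratio is peak minus trough fluorescence over baseline after EC90 choline challenge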
Starred values were filed as active, the others as inactive; i = inactive; . = no result given. Only some compounds are listed: those with a hit (about 1.4% of all), similar ones and a draw of the others.

SMILES	ABCB6 inh MLPCN	TNAP act hiacc	TNAP inh no acc	TNAP inh hiacc	CHT PAM	CHT block	CHT inh conf	HEK293 MPD ctr
Cc1ccccc1CNS(=O)(=O)c1c(C(=O)N2CCCCC2)c(C)n(C)c1C	92.0	.	.	.	i	i	.	.
CN(C(=O)c1ccccc1Cl)C1CCCCC1	96.0	1	-6.1	-3.0	i	-6.75*	i	i
CC(Nc1cc(N2CCNCC2)ccc1[N+](=O)[O-])c1ccccc1 (configuration not stated)	101.0	0.8	1.2	17.2	i	-6.4*	35.2%*	2.74*
COc1ccccc1NC(=O)C1CCCN(c2nc(C)cc(C)n2)C1 (configuration not stated)	100.0	1.1	-12.7	-5.0	i	-5.73*	i	i
CC(=O)Nc1cccc(NC(=O)c2c(-c3c(Cl)cccc3Cl)noc2C)c1	99.0	1.1	-9.2	-6.6	i	i	.	.
O=C(Nc1ccccc1C(=O)NCCCn1ccnc1)c1ccccc1	90.0	1	-13.4	-3.7	i	-10.3*	13.0%*	i
CC1(C)CC(NC(=O)COc2cc3oc(=O)c4c(c3cc2Cl)CCC4)CC(C)(C)N1	101.0	.	.	.	i	i	.	.
C=CCSc1nnc(-c2ccncc2)n1-c1ccc(OCC)cc1	99.0	1	-8.0	-2.5	i	-5.46*	59.2%*	-8.42*
O=C(NC1CCCCC1)c1ccc(OC2CCN(Cc3ccccn3)CC2)cc1	100.0	.	.	.	i	-12.9*	-6.3%*	i
CCOc1ccc(C(=O)NC(=S)NCc2cccnc2)cc1[N+](=O)[O-]	97.0	1.1	-4.3	-5.6	i	i	.	.
Cc1c(C(=O)NNC(=S)Nc2ccc(S(N)(=O)=O)cc2)oc2ccccc12	97.0	.	.	.	i	i	.	.
C[C@@H](NC(=O)[C@@H]1CCCN1C(=O)[C@@H]1CCCN1C(=O)c1ccc(Cl)cc1)c1ccccc1	96.0	.	.	.	.	.	.	.
CCc1ccc(-n2c(SCc3c(C)noc3C)nnc2-c2ccncc2)cc1	95.0	1	-5.9	-3.2	i	-5.09*	i	i
CCOC(=O)C1=CCCN(S(=O)(=O)c2ccc(C)cc2)C1	98.0	.	.	.	.	.	.	.
O=C(NNC(=S)NC1CCCCC1)c1ccccc1O	93.0	1	-162.0	-2.3	i	-5.05*	53.2%*	i
COc1cc2c(c(Br)c1N)-c1cc(Br)c(N)cc1C2=O	93.0	.	.	.	.	.	.	.
COC(=O)NNC(=S)NCc1ccc(C)cc1	101.0	1	14.4	-3.1	i	-6.69*	i	i
O=C(CN1C(=O)NC2NC(=O)NC21)NN=C1CCCC1 (configuration not stated)	99.0	1	5.8	-3.5	i	-20.2*	i	i
O=C(CC1C(=O)NCCN1C(=O)Nc1ccccc1)Nc1cc(Cl)cc(Cl)c1 (configuration not stated)	104.0	.	.	.	i	-5.02*	15.8%*	i
CCn1ccnc1CNC(=O)c1cc(COc2ccc(F)cc2F)on1	98.0	1.1	-6.7	-7.9	i	i	.	.
COC(=O)[C@H](CCSC)NC(=O)Nc1cccc(Br)c1	100.0	.	.	.	i	i	.	.
O=C(NC1CCCCC1)C(c1ccc2ncccc2c1)N(Cc1ccc2c(c1)OCO2)C(=O)c1cccs1 (configuration not stated)	102.0	1	-1.3	-4.0	i	-10.3*	25.2%*	i
Cc1ccc(Nc2nc(CSc3nnc(-c4ccc(F)cc4)n3C)cs2)cc1	96.0	1	1.3	-1.7	i	-5.96*	47.9%*	i
O=C(N/N=C/c1cccnc1)c1ccc(CN2c3cccc4cccc(c34)S2(=O)=O)cc1	103.0	1	-1.3	-4.1	i	-5.01*	i	i
CCCCn1nc(C(=O)NCC(c2cccs2)N2CCOCC2)c2ccccc2c1=O (configuration not stated)	95.0	.	.	.	.	.	.	.
SMILES	ABCB6 inh MLPCN	TNAP act hiacc	TNAP inh no acc	TNAP inh hiacc	CHT PAM	CHT block	CHT inh conf	HEK293 MPD ctr
COC(=O)C(=N/Nc1ccccc1C(=O)OC)/C(C)=N/O	100.0	.	.	.	i	i	.	.
CN1C2=NCCN2C(=O)c2cc(Cl)ccc21	99.0	.	.	.	i	i	.	.
CCN(CC)C(=O)N1CCN(S(=O)(=O)c2ccc(C)c(C)c2)CC1	86.0	1	-2.9	-0.1	i	-7.36*	36.5%*	i
CN(C(=O)c1cc(S(=O)(=O)N2CCCCC2)c[nH]1)C1CCCCC1	96.0	.	.	.	i	-5.06*	i	i
Cc1ccc(S(=O)(=O)NCCC(=O)N2CCC(Cc3ccccc3)CC2)cc1	95.0	.	.	.	i	i	i	i
Cc1nc(Oc2ccccc2)c2ccccc2n1	97.0	1	-14.9	2.2	i	-6.97*	i	i
NC(=O)CC(NC(=O)c1ccccc1)c1ccc(N2CCCCCCC2)c([N+](=O)[O-])c1 (configuration not stated)	97.0	.	.	.	i	-11*	1.4%*	i
O=C(NCc1cccnc1)c1ccc(COc2ccc(Cl)cc2Cl)o1	99.0	1	-12.6	-4.5	i	i	.	.
Cc1cc(C)c2c(n1)nn1c(N3CCN(c4ccccc4)CC3)cc(C)nc21	99.0	1	-17.5	-3.8	i	i	.	.
COc1ccc(NC(=O)CSc2nccn2Cc2ccco2)cc1	102.0	.	.	.	i	i	.	.
CC(=O)Nc1ccc(-c2nc3cc(Cl)ccc3o2)cc1	100.0	.	.	.	i	i	.	.
Cc1ccc[n+](CC(=O)c2ccc(Cl)cc2)c1	99.0	.	.	.	i	-11.2*	5.6%*	i
O=C(CN1CCN(Cc2ccccc2)CC1)N/N=C/c1ccc(Br)s1	103.0	.	.	.	i	i	.	.
C#CCNc1c2c(nc3ncnn13)CC(C)CC2 (configuration not stated)	93.0	.	.	.	i	-5.24*	63.5%*	i
COc1ccc(N2CCN(S(=O)(=O)c3cn(C)c(=O)n(C)c3=O)CC2)cc1	103.0	.	.	.	i	-5.26*	i	i
O=[N+]([O-])c1ccc(C[n+]2cccc(O)c2)cc1	96.0	.	.	.	i	i	.	.
COc1ccc(-c2nc(N)ncc2-c2ccccc2)c(O)c1	96.0	.	.	.	i	i	.	.

Screening data deposited in PubChem BioAssay by several laboratories.
